Assay results reported in ChEMBL document CHEMBL1122635, “Synthesis and physicochemical and neurotoxicity studies of 1-(4-substituted-2,5-dihydroxyphenyl)-2-aminoethane analogues of 6-hydroxydopamine” (1984).

Experiments:
Rattus norvegicus [1] = assay: Ability to inhibit norepinephrine uptake in rat atria was determined at 486 umol/kg; assay type: functional
Outline: (§1)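 Male Sprague-Dawley rats (120 ± 10 g) got the dose in 0.9% saline with 0.1% ascorbic acid, 0.2 mL i.v. via the left femoral vein under light halothane. Controls got vehicle. At 24 h, atria were cut into four 10-15 mg pieces and incubated 30 min at 37 °C under 95% O2/5% CO2 in Krebs-Ringer bicarbonate (pH 7.35) with 10^-7 M [3H]NE. A 10 min washout followed, then HClO4 extracts were counted. Inhibition = control minus treated, 12 determinations from 3 rats, mean ± SD.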

Rattus norvegicus [2] = assay: Ability to inhibit norepinephrine uptake in rat atria was determined at 243 umol/kg; assay type: functional; outline: as §1
Rattus norvegicus [3] = assay: Ability to inhibit norepinephrine uptake in rat atria was determined at 122 umol/kg; assay type: functional; outline: as §1
Rattus norvegicus [4] = assay: Ability to inhibit norepinephrine uptake in rat atria was determined at 730uM/kg; b denotes 'Rats expired with in 30 min after injection'; assay type: functional, organism-based; outline: as §1
Rattus norvegicus [5] = assay: Ability to inhibit norepinephrine uptake in rat atria was determined at 486uM/kg; b denotes 'Rats expired with in 30 min after injection'; assay type: functional, organism-based; outline: as §1
Rattus norvegicus [6] = assay: Ability to inhibit norepinephrine uptake in rat atria was determined at 365 umol/kg; assay type: functional; outline: as §1
Rattus norvegicus [7] = assay: Ability to inhibit norepinephrine uptake in rat atria was determined at 73 uM/kg; assay type: functional; outline: as §1
Rattus norvegicus [8] = assay: Ability to inhibit norepinephrine uptake in rat atria was determined at 24 uM/kg; assay type: functional; outline: as §1
Rattus norvegicus [9] = assay: Ability to inhibit norepinephrine uptake in rat atria was determined at 49 uM/kg; assay type: functional; outline: as §1
Rattus norvegicus [10] = assay: Ability to inhibit norepinephrine uptake in rat atria was determined at 243uM/kg; b denotes 'Rats expired with in 30 min after injection'; assay type: functional, organism-based; outline: as §1
Rattus norvegicus [11] = assay: Ability to inhibit norepinephrine uptake in rat atria was determined at 365uM/kg; b denotes 'Rats expired with in 30 min after injection'; assay type: functional, organism-based; outline: as §1
Rattus norvegicus [12] = assay: Ability to inhibit norepinephrine uptake in rat atria was determined at 97 umol/kg; assay type: functional; outline: as §1
Rattus norvegicus [13] = assay: Ability to inhibit norepinephrine uptake in rat atria was determined at122uM/kg; b denotes 'Rats expired with in 30 min after injection'; assay type: functional, organism-based; outline: as §1

| Structure (SMILES) | inhibition in vivo at 486 µmol/kg (Rattus norvegicus [1]) [%] | inhibition in vivo at 243 µmol/kg (Rattus norvegicus [2]) [%] | inhibition in vivo at 122 µmol/kg (Rattus norvegicus [3]) [%] | inhibition (Rattus norvegicus [4]) | inhibition (Rattus norvegicus [5]) | Inhibition (Rattus norvegicus [7]) [%] | also measured |
| --- | --- | --- | --- | --- | --- | --- | --- |
| NCCc1cc(O)c(C(=O)O)cc1O | 0 |  |  |  |  |  |  |
| NCCc1cc(O)c(Cl)cc1O | 0 |  |  |  |  |  |  |
| NCCc1cc(O)ccc1O | 0 |  |  |  |  |  |  |
| NCCc1cc(O)c(Br)cc1O |  | 10 | 0 |  |  |  |  |
| COc1cc(O)c(CCN)cc1O |  |  |  | Rats expired within 30min after injection | Rats expired within 30min after injection |  | inhibition in vivo at 365 µmol/kg (Rattus norvegicus [6]): 26% |
| Cc1cc(O)c(CCN)cc1O |  | 27 | 19 | Rats expired within 30min after injection | Rats expired within 30min after injection | 16 | inhibition in vivo at 365 µmol/kg (Rattus norvegicus [6]): 24% |
| NCCc1cc(O)c(N)cc1O |  |  |  | Rats expired within 30min after injection | Rats expired within 30min after injection | 80 | Inhibition (Rattus norvegicus [8]): 20%; Inhibition (Rattus norvegicus [9]): 60%; inhibition (Rattus norvegicus [10]): Rats expired within 30min after injection; inhibition (Rattus norvegicus [11]): Rats expired within 30min after injection; inhibition in vivo at 97 µmol/kg (Rattus norvegicus [12]): 91%; inhibition (Rattus norvegicus [13]): Rats expired within 30min after injection |
| N#Cc1cc(O)c(CCN)cc1O | 0 |  |  |  |  |  |  |
| NCCc1cc(O)c([N+](=O)[O-])cc1O | 0 |  |  |  |  |  |  |
| NCCc1cc(O)c(O)cc1O [OXIDOPAMINE] | 87 | 85 | 79 |  |  | 74 | Inhibition (Rattus norvegicus [8]): 45%; Inhibition (Rattus norvegicus [9]): 68%; inhibition in vivo at 97 µmol/kg (Rattus norvegicus [12]): 79% |
